STEP block: STEP phosphatase inhibitors, primary screen, biochemical, fluorescence intensity, uHTS; 360,000 compounds, 0.25% hits; recombinant STEP, OMFP fluorogenic substrate; inhibition, % at 20 µM;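 active = inhibition at 20 µM, scaled per plate between control wells, above about 37%, limit read from the data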;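 also: 0% = DMSO with enzyme and substrate and 100% = substrate only without enzyme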
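material = STEP tyrosine phosphatase | reagent = fluorogenic phosphatase substrate OMFP at 25 µM final | doses = single compound dose of 20 µM, 1% DMSO final | schedule = 20 min reaction, room temperature, in the dark | measured by = fluorescence, 480/540 nm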
Scp-1 inhibitor: Scp-1 phosphatase inhibitors, primary screen, biochemical, colorimetric, uHTS. 340,000 compounds, 0.88% hits. Recombinant Scp1, phosphopeptide, malachite green phosphate absorbance. Carboxy-terminal domain RNA polymerase II polypeptide A small phosphatase 1 (Homo …. AID 493091, 2011. inhibition, % at 20 µM;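 active = inhibition above about 50% at 20 µM, limit read from the data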;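 also: plate controls were DMSO wells with enzyme for no effect and wells lacking enzyme for full effect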
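Material – SCP-1 phosphatase catalytic domain, residues 76-261 · Buffer or medium – Acidic Tris acetate buffer with magnesium and detergent · Also added – Phospho 17-mer peptide substrate · Compound – single 20 µM dose, 1% DMSO · Times – 45 min room-temperature reaction, 5 min colour, 30 min stabiliser · Technique – Phosphate-binding colour reagent, absorbance read at 630 nm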
LMPTP block: LMPTP phosphatase inhibitors, primary screen, biochemical, fluorescence intensity, uHTS. 360,000 compounds, 0.22% hits. Low molecular weight phosphotyrosine protein phosphatase (Homo sapiens), P24666. recombinant LMPTP-A, OMFP fluorogenic substrate. AID 651560, 2012. inhibition, % at 20 µM;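 active = compounds that cut the enzyme signal by at least half of the control window in the single-dose screen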;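 also: plate controls were DMSO wells with enzyme plus substrate for no effect and substrate without enzyme for full effect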
Target sequence (P24666 whole entry, looked up): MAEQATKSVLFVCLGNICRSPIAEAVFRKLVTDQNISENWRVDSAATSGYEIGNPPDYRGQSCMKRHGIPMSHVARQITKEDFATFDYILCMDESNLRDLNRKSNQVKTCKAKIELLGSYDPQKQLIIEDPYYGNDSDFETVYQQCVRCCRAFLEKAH
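test system = LMPTP-A | amount = 0.625 nM LMPTP-A final | reagent = fluorogenic phosphatase substrate OMFP at 400 µM final | incubation = 50 min at room temperature | benchmarks = no-enzyme low control, uninhibited high control | medium = Bis-Tris pH 6.0, DTT, detergent | signal = fluorescence intensity of OMFP turnover product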
PP1 counter: PP1-alpha phosphatase inhibitors, primary screen, counter-screen for PP5 inhibitor project, biochemical, fluorescence, OMFP substrate, single point. purified PP1alpha. 320,000 compounds, 0.9% hits. inhibition, % at 6.7 µM. AID 2235, 2010;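 active = inhibition above the mean inhibition of all tested compounds plus 3 SD, computed separately for each screening campaign, cut at about 15% in these data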
PP5 inh: PP5 phosphatase inhibitors, primary screen, biochemical, fluorescence | Serine/threonine-protein phosphatase 5 (Homo sapiens), P53041 | AID 1987, 2009 | 320,000 compounds, 0.18% hits | inhibition, % at 6.7 µM | purified PP5c, OMFP substrate fluorescence;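 active = inhibition above the campaign's mean inhibition across all tested compounds plus 3 SD, cut at about 9.5% in these data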;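 also: 0% = DMSO only and 100% = 100 µM cantharidin control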
Target sequence (P53041 whole entry, looked up): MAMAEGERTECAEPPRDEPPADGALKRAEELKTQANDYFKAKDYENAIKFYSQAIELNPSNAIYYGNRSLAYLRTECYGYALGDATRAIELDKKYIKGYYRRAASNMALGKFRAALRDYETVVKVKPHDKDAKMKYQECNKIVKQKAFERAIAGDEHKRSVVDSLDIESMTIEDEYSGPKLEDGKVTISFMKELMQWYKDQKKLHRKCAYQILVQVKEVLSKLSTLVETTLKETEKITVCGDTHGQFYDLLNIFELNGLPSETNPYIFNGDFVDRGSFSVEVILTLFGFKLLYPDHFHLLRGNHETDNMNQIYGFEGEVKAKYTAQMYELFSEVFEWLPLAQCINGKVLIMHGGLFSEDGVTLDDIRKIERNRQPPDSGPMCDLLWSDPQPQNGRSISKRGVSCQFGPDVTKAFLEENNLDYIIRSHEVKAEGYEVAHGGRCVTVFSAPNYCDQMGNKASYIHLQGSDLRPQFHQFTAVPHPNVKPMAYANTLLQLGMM
Scp-1 conf: Scp-1 phosphatase inhibitors, retest, confirmation, biochemical, colorimetric, single concentration. shares compounds with Scp-1 inhibitor. 2,500 compounds, 61% hits. AID 540281, 2011. recombinant SCP-1 catalytic domain, phosphate release, malachite green absorbance. inhibition, % at 20 µM;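 also: plate controls were DMSO with enzyme for no effect and buffer wells lacking enzyme for full effect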
Scp-1 MG ctr: colorimetric readout interference by compounds, confirmation, artefact control for Scp-1 inhibitor project, biochemical, single concentration; shares compounds with Scp-1 inhibitor; apparent inhibition (interference), % at 20 µM; 2,500 tested, under 10 active; Colorimetric interference counterscreen, malachite green absorbance 630 nm;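 also: compounds added after enzyme reaction finished so only phosphate colour detection is probed; plate controls were DMSO wells with completed Scp-1 reaction for no effect and substrate wells lacking enzyme for full effect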
Scp1 DSF: Scp-1 binding by thermal shift, confirmation, orthogonal assay for Scp-1 inhibitor project, biophysical, differential scanning fluorimetry; thermal shift relative to vanadate control, % at 40 µM; 1,500 compounds, 25% hits; shares compounds with Scp-1 inhibitor; Recombinant SCP1, Sypro Orange thermal shift Tm; AID 540329, 2011;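 active = substances whose mean melting-temperature shift, as a percentage of the reference inhibitor's shift, reaches about 5.3%, limit read from the data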;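 also: 0% = Tm of DMSO wells and 100% = Tm with sodium orthovanadate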
An asterisk follows results filed as active; ! = not active in a repeat. The list is not random: actives were taken first. Their share in the collection is about 1.9%.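 The calls were made as follows, unless noted: active = inhibition of at least 30% at 20 µM; inactive = the rest.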

How did CN1C(=O)CC(C(=O)Nc2ccc(F)cc2)SC1=Nc1ccc2c(c1)OCO2 (stereo not drawn) do in these assays?
STEP block: -5; Scp-1 inhibitor: -7; LMPTP block: 0; PP1 counter: 1; PP5 inh: 1

Results for CCC1(C)SC(NC(C)=O)=NN1C(C)=O (stereo not drawn) ?
STEP block: 0; Scp-1 inhibitor: 1; LMPTP block: 0; PP1 counter: -1; PP5 inh: 2

How did COc1ccccc1-c1sc2cc3c(cc2c1C#CC1(O)CCCCC1)OCO3 do in these assays?
STEP block: -2; Scp-1 inhibitor: 56*; LMPTP block: 2; PP1 counter: -5; PP5 inh: 2; Scp-1 conf: -14; Scp-1 MG ctr: -20

Results for Cc1cccn2c(CN(C)CC3Cc4ccccc4O3)c(C(=O)N3CCCCC3)nc12 (stereo not drawn) ?
STEP block: 3; Scp-1 inhibitor: -7; LMPTP block: -1; PP1 counter: -1; PP5 inh: 0

What do the screens show for `C=C(C)C(=O)Nc1cccc(C2=NOC3(C2)C[C@H](C(N)=O)N(C(=O)c2ccccc2C(=O)c2ccccc2)C3)c1` (stereo partly drawn)?
STEP block: 2; Scp-1 inhibitor: 84*; LMPTP block: -1; PP1 counter: 7; PP5 inh: 4; Scp-1 conf: 78*; Scp-1 MG ctr: 6; Scp1 DSF: -1

What do the screens show for `O=C(C(=O)N1CCCN(Cc2ccc(F)cc2)CC1)c1ccccc1`?
LMPTP block: -1

Results for COCC(=O)N[C@H]1C=C[C@@H](CC(=O)OC)O[C@@H]1CO ?
LMPTP block: -2

Results for COc1ccccc1CNC(=O)CN(C)S(=O)(=O)c1ccc2c(c1)n(C)c(=O)c(=O)n2C ?
STEP block: 1; Scp-1 inhibitor: -7; LMPTP block: -2; PP1 counter: -3; PP5 inh: 2; Scp-1 conf: -3; Scp-1 MG ctr: -3

What do the screens show for `CC1C(C#N)=C(N)OC2=C1C(=O)CC(c1ccccc1)C2` (stereo not drawn)?
STEP block: 2; Scp-1 inhibitor: 55*; LMPTP block: -1; PP1 counter: -1; PP5 inh: 0; Scp-1 conf: -14; Scp-1 MG ctr: -9

Results for Cc1c(Cl)cccc1Nc1nc(N)nc(CN2CCc3ccccc3C2)n1 ?
STEP block: 3; Scp-1 inhibitor: -5; LMPTP block: 0; PP1 counter: 3; PP5 inh: 0

What do the screens show for `CCOc1ccccc1NC(=O)CN1C(=O)COc2ccccc21`?
STEP block: -3; Scp-1 inhibitor: -4; LMPTP block: -1; PP1 counter: 2; PP5 inh: -1

Results for CC(C)(C)c1ccc(N2C(=O)Cc3c2nc(N)c(C#N)c3N)cc1 ?
STEP block: -1; Scp-1 inhibitor: -5; LMPTP block: 0; PP1 counter: 1; PP5 inh: -1

Results for O=C(Nc1cc(S(=O)(=O)Nc2ccc(Cl)cc2)ccc1O)c1ccc(S(=O)(=O)N2CCCCCC2)cc1 ?
STEP block: 6; Scp-1 inhibitor: 81*; LMPTP block: 3; PP1 counter: 2; PP5 inh: -3; Scp-1 conf: 77*; Scp-1 MG ctr: -15; Scp1 DSF: 9.9*

How did CCOCc1cnc(C)nc1NCC(=O)c1c(C)n(C)c2ccc(OC)cc12 do in these assays?
STEP block: -4; Scp-1 inhibitor: 51*; LMPTP block: 0; Scp-1 conf: 1; Scp-1 MG ctr: -6

What do the screens show for `CCCCn1c(N)c(N(CCOC)C(=O)c2cnccn2)c(=O)[nH]c1=O`?
STEP block: 0; Scp-1 inhibitor: -4; LMPTP block: -1; PP1 counter: -2; PP5 inh: 0

What do the screens show for `COc1ccc(C)cc1NC(=O)c1ccc2c(=O)n3c(nc2c1)CCCCC3`?
STEP block: 0; Scp-1 inhibitor: 56*; LMPTP block: 1; PP1 counter: -1; PP5 inh: 1; Scp-1 conf: 3; Scp-1 MG ctr: -1

Results for CCN1/C(=C\C(C)=O)Sc2ccc(OC)cc21 ?
STEP block: 2; Scp-1 inhibitor: 96*; LMPTP block: -2; PP1 counter: 2; PP5 inh: 2; Scp-1 conf: 10; Scp-1 MG ctr: -5

What do the screens show for `COC1=C(OC)C(=O)C(CCCCCCCCCCO)=C(C)C1=O`?
STEP block: -4; LMPTP block: 0

How did COc1ccc(CCNC(=O)c2cc(-c3ccc(C)c(C)c3O)n[nH]2)cc1OC do in these assays?
STEP block: 0; Scp-1 inhibitor: -3; LMPTP block: 3; PP1 counter: 4; PP5 inh: 5

What do the screens show for `O=C(NCc1ccco1)c1ccc2snnc2c1`?
STEP block: 3; Scp-1 inhibitor: -2; LMPTP block: -1; PP1 counter: -4; PP5 inh: 1

Results for Cc1cccc(N2CCN(C(=O)c3ccc4c(c3)OCCO4)CC2)c1C ?
STEP block: 0; Scp-1 inhibitor: 2; LMPTP block: 0; PP1 counter: 0; PP5 inh: 0

Results for O=C1NC(=S)SC1=Cc1cccs1 ?
STEP block: 1; Scp-1 inhibitor: 53*; LMPTP block: 0; Scp-1 conf: -2; Scp-1 MG ctr: -12

Results for O=C(O)CCSc1nnc(SCC(=O)NC2CCS(=O)(=O)C2)s1 (stereo not drawn) ?
STEP block: -3; Scp-1 inhibitor: 101*; LMPTP block: 0; Scp-1 conf: -11; Scp-1 MG ctr: -19

Results for O=C(CSc1ccccc1F)NC(=O)NCc1ccco1 ?
STEP block: 2; Scp-1 inhibitor: 25; LMPTP block: 0; PP1 counter: 3; PP5 inh: 0

What do the screens show for `O=C(Cc1cccs1)Nc1ccc(S(=O)(=O)N2CCCCC2)cc1`?
STEP block: 4; Scp-1 inhibitor: 89*; LMPTP block: 18; PP1 counter: 3; PP5 inh: 3; Scp-1 conf: 64*; Scp-1 MG ctr: -20; Scp1 DSF: 6.6*
